The whole screen tested about 2,500 compounds, of which about 1,200 (48%) were called active. So high a share suggests a set chosen from earlier hits. Some of the results follow. Values without a mark were called inactive.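 How the source made its calls: active means mean activation above the low control average plus 3 SD, as set in the primary screen (cut at about 12% in these data); inactive means the rest.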
Biological target: Troponin I, cardiac muscle (Homo sapiens) + Troponin T, cardiac muscle (Homo sapiens) + Troponin C, slow skeletal and cardiac muscles (Homo sapiens) (UniProt P19429+P45379+P63316)
Experiment: calcium sensitizers of cardiac thin filaments – biochemical, IANBD-TnC fluorescence, triplicate, confirmation (AID 504383);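 further: 0% = DMSO at 0.472 mM calcium and 100% = DMSO at 2.9 mM calcium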
Settings: IANBD-labeled cardiac RTF, Ca2+ sensitivity fluorescence; at 7.2 µM; stronger effect = higher value; scaled from EC20 to saturating calcium; tested at EC20 calcium, 0.472 mM
Outline: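 Assay system: labelled regulated thin filaments / Timing: 15 min at 25 °C / Detection: fluorescence intensity of labelled filaments / Measure: fluorescence gain scaled between EC20 and EC100 calcium controls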

Compound | activation
COc1ccc(-c2c(C#N)c(N)nc3sc(C(=O)c4ccccc4)c(N)c23)cc1 | -1.46%
CCN(CC)c1ccc(/C=C/c2cc(-c3ccccc3)c3ccccc3n2)cc1 | 19.4% (active)
COC(=O)C1=C(CSc2nc3c(cc2C#N)CN(C)CC3)OC(N)=C(C#N)C1c1ccccc1F (centres undefined) | 10.6%
O=C(O)CN1C(=O)/C(=C\c2cn(CC(=O)N3CCOCC3)c3ccccc23)SC1=S | 16.6% (active)
O=C(CSCc1c(F)cccc1Cl)Nc1ccccc1C(=O)N1CCOCC1 | 11.5%
COc1cc([N+](=O)[O-])ccc1NC(=O)COC(=O)c1n[nH]c2ccccc12 | 6.72%
Cn1cc(/C=C2\SC(=S)N(NC(=O)c3cccc(Cl)c3)C2=O)c2ccccc21 | 52.1% (active)
O=C(CSc1nncc2ccccc12)Nc1ccc(F)cc1 | 170% (active)
CC(=O)Nc1ccccc1C(=O)C(=O)Nc1ccc(F)c(Cl)c1 | 7.61%
Cn1cc(/C=C2\SC(=S)N(N3CCOCC3)C2=O)c2ccccc21 | 12.7% (active)
CC(C)(C)c1cc(NC(=O)c2cccc(S(=O)(=O)N3CCOCC3)c2)no1 | 23.5% (active)
O=c1[nH]c2cc(C(F)(F)F)ccc2n1-c1cc(C(F)(F)F)ccc1O | 8.69%
O=C(NCCc1ccccc1)C1CCN(c2ncccn2)CC1 | 2.88%
CC1CC(C)CN(CCOCCSc2ccccc2)C1 (centres undefined) | 76.1% (active)
O=c1[nH]ncc2c3ccccc3n(Cc3cccc(Cl)c3)c12 | -2.41%
C=CCN1C(=O)[C@@H]2Cc3c([nH]c4ccccc34)C(c3ccc(O)cc3)N2C1=S (some centres undefined) | 4.94%
CC1CCN(c2ccc(NC(=O)c3cccnc3)cc2)CC1 | 19.8% (active)
Cc1ccc(NC(=S)Nc2ccc3nc(-c4ccccn4)c(-c4ccccn4)nc3c2)cc1C | 15.9% (active)
O=C(NC1CCCCC1)C(c1ccc(F)cc1)N(Cc1ccccc1)C(=O)CN1C(=O)c2ccccc2S1(=O)=O (centres undefined) | 165% (active)
CCOC(=O)Cn1c(=O)c(-c2cc(Br)ccc2N)nc2ccccc21 | 16.6% (active)
COc1ccc(CN2CNc3c(c(=O)n(C)c(=O)n3C)C2)cc1 | 14.9% (active)
COc1cccc2c1C(=O)c1c(O)c3c(c(O)c1C2=O)C[C@](O)(C(C)=O)C[C@H]3O[C@@H]1C[C@@H](N)[C@@H](O)[C@@H](C)O1 | 4.79%

Compound | activation
O=C1/C(=C\c2c(NCCOCCO)nc3ccccn3c2=O)SC(=S)N1Cc1ccco1 | 92.6% (active)
CCOC(=O)c1cccc(NC(=O)CSc2nc(N)cc(N)n2)c1 | 2.77%
N=c1c2c(ncn1Cc1ccco1)Oc1cc(O)ccc1C2c1ccccc1 (centres undefined) | 127% (active)
CCOc1ccc(-n2c(SCC(=O)Nc3ccc(OC)cc3OC)nc3c(c2=O)SCC3)cc1 | 13.3% (active)
Cc1nc2oc(C(=O)c3ccccc3)c(N)c2c2c1COC(C)(C)C2 | 744% (active)
COc1ccc(/C=[N+](\[O-])C2N(c3ccccc3)C(=S)SC2(C)C)cc1OC (centres undefined) | 5.83%
COc1cc(/C=C(\C#N)C(=O)c2c[nH]c3ccccc23)cc(OC)c1O | 5.75%
COc1cccc(CNC(=O)CCS(=O)(=O)c2cc3c(cc2C)NC(=O)CO3)c1 | 7.4%
C[C@@H]1C=C(C(=O)N2CCOCC2)O[C@H](OCc2ccc(CO)cc2)C1 | 6.41%
O=C(NCC(=O)N(Cc1cccs1)C(C(=O)NC1CCCCC1)c1ccncc1)c1ccco1 (centres undefined) | 3.25%
C/C(=N/Nc1ccnc2cc(Cl)ccc12)c1ccc(N)cc1 | 18.9% (active)
CCOc1c2ccc(C(=O)NCCc3cccs3)cc2nn1CC | 9.3%
O=C(OCCN1C(=O)c2cccc3c(N4CCOCC4)ccc(c23)C1=O)c1ccc(Cl)cc1Cl | 39.1% (active)
O=C(NCc1nnc(SCC(=O)N2CCCCCC2)o1)c1ccco1 | 28.5% (active)
CCOC(=O)CCC(=O)NCc1ccc2c(c1)cc(C)n2C | 11.9% (active)
CC(C(=O)c1ccc(Br)cc1)[n+]1cccc2ccccc21 (centres undefined) | 64.2% (active)
O=C(NCc1ccco1)c1cc(-c2cccc(Cl)c2)on1 | 4.34%
CN1/C(=C\C=C2/SC(=S)NC2=O)C(C)(C)c2ccccc21 | 10.1%
CCC1(CC)C(=O)Nc2ccccc21 | 5.14%
CCN1C(=O)[C@@H]2Cc3c([nH]c4ccccc34)C(c3ccc(OC)cc3)N2C1=S (some centres undefined) | 6.48%
CC(C)OC(=O)CN1C(=O)S/C(=C/c2ccc(N3CCCCC3)o2)C1=O | 13% (active)
O[C@@H]1CN(C2CCCCC2)CC[C@H]1N1CCN(CCc2ccccc2)CC1 | 18.1% (active)

Compound | activation
COC(=O)C(=N/Nc1ccccc1C(=O)OC)/C(C)=N/O | 35.7% (active)
COC(=O)c1ccccc1NC(=O)[C@@H]1CCC(=O)N1C1OC(=O)c2c1ccc(OC)c2OC (some centres undefined) | 3.55%
C[C@H](CO)N1C[C@H](C)[C@@H](CN(C)Cc2ccc(Oc3ccccc3)cc2)Oc2c(NC(=O)C3CC3)cccc2C1=O | 47.7% (active)
CN(C)c1ccc(/C=C2\SC(=O)N(CC(O)Cn3c4ccccc4c4ccccc43)C2=O)cc1 (centres undefined) | 14.3% (active)
CCOC(=O)CN1C(=O)N[C@@H](c2cccc(C(F)(F)F)c2)C(C(=O)OC)=C1C | 1.28%
CCOC(=O)N1CCN(C(=S)Nc2ccccc2C)CC1 | 32.7% (active)
O=[n+]1c2c(n([O-])c3cc(F)c(N4CCCC4)cc31)CCC2 | 92% (active)
COc1ccc(/C=C2\SC(=O)N(CCC(=O)N3CCN(C)CC3)C2=O)cc1 | 5.35%
O=C(C1CCN(Cc2ccc(OCc3ccccc3)cc2)CC1)N1CCCC1 | -1.48%
CCN1CC=C2C(C#N)=C(N)C(C#N)(C#N)[C@H](c3cccc(OC)c3OC)[C@H]2C1 | 14.7% (active)
Cc1cc(N2C(=O)C(O)=C(C(=O)c3cccs3)C2c2ccc(F)cc2)no1 (centres undefined) | 23.8% (active)
CC(C)(CN1CCc2ccccc2C1)NS(=O)(=O)c1ccc(Cl)cc1 | 2.24%
CCOc1ccc(S(=O)(=O)n2ccnc2)c2ccccc12 | 12.2% (active)
CCOc1c2ccc(C(=O)NCc3ccc(C)cc3)cc2nn1CCOC | 0.03%
O=C1CCC[C@@H]2C[C@@]3(C[C@@H]4CCN1[C@H]24)Nc1cc([N+](=O)[O-])ccc1NC3=NC1CCCCC1 | 41.2% (active)
O=C(NCc1cccc(C(F)(F)F)c1)c1cccc(S(=O)(=O)NCc2ccccc2)c1 | 7.34%
CCCNC(=S)N1CCC(NC(=O)C23CC4CC(CC(C4)C2)C3)CC1 | 8.77%
O=C(/C=C(O)/C=C/c1ccc(O)cc1)/C=C/c1ccc(O)cc1 | 10.7%
O=C(CCc1ccc(S(=O)(=O)NCCc2ccccc2)cc1)N1CCN(Cc2ccc3c(c2)OCO3)CC1 | 1.31%
N#Cc1ccccc1NC(=O)CNc1ccc(Cl)c(C(F)(F)F)c1 | 8.37%
